NSD2 HMT inh: blocks human histone methyltransferase NSD2. O96028. NSD2 peptide methylation, AlphaScreen, 120 min. inhibition, % at 12.5 µM. 0.54% of 310,000 active. AID 743445; in the data active = inhibition above about 50%
AF4-AF9 inh: blocks AF4 peptide binding to human AF9; P42568; AlphaScreen, biotin-AF4 peptide binding to FLAG-AF9; inhibition, % at 10 µM; 0.47% of 350,000 active; AID 651704;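 active = every replicate reaching a set inhibition limit, whatever the replicate mean, cut at about 25% in these data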;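 also: 0% = plate neutral control median and 100% = total signal loss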
FN deposition inh: fibronectin deposition inhibition | AH1F fibroblasts, Alexa488-fibronectin deposition fluorescence, overnight | inhibition, % at 12.6 µM | 0.086% of 350,000 active;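 active = mean inhibition across replicates of 30% or more, regardless of how many single replicates reach that level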;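 also: positive control wells lacked labelled fibronectin entirely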
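Material: AH1F fibroblast monolayer depositing Alexa488-labelled fibronectin into matrix / Amount: 10000 AH1F cells per well / Signal: fluorescence 485/525 nm / Medium: DMEM, 2% serum / Compound: single dose, pinned / Incubation: 1 h cell adhesion before compound, then overnight fibronectin incubation / Reagent: Alexa488-FN, 24 nM final / Read-out: inhibition of fibronectin deposition signal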
RAD52 anneal inh: inhibitors of human RAD52 DNA annealing | P43351 | recombinant RAD52 DNA annealing, FRET fluorescence | inhibition, % at 18.7 µM | 0.46% of 360,000 active | AID 651710;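 active = every replicate showing at least 50% inhibition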
N-glyco inh: N-linked glycosylation inhibition; D54 ERlucT glycosylation luciferase reporter, 24 h; percent of 100 nM tunicamycin response; reporter increase, % at 12.5 µM; 0.23% of 360,000 active; AID 588692;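 active = mean luciferase reporter signal, scaled so untreated is 0 and the glycosylation-blocking control 100, at or above a set limit in every replicate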;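 also: luciferase carries N-glycosylation sites so blocking glycosylation raises the light; 0% = median of neutral control wells and 100% = median of 100 nM tunicamycin wells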
RAD54 branch: inhibitors of human RAD54 branch migration | RAD54 Holliday junction branch migration, FAM/BHQ fluorescence | inhibition, % at 10.4 µM | 0.14% of 360,000 active;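 active = mean normalized replicate activity at least 40 and at least half of replicates scoring 40 or more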;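 also: 0% = median of neutral control wells and 100% = median of positive control wells; inhibitors cause a drop in the FAM fluorescence signal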
Target sequence (Q92698 whole entry, looked up): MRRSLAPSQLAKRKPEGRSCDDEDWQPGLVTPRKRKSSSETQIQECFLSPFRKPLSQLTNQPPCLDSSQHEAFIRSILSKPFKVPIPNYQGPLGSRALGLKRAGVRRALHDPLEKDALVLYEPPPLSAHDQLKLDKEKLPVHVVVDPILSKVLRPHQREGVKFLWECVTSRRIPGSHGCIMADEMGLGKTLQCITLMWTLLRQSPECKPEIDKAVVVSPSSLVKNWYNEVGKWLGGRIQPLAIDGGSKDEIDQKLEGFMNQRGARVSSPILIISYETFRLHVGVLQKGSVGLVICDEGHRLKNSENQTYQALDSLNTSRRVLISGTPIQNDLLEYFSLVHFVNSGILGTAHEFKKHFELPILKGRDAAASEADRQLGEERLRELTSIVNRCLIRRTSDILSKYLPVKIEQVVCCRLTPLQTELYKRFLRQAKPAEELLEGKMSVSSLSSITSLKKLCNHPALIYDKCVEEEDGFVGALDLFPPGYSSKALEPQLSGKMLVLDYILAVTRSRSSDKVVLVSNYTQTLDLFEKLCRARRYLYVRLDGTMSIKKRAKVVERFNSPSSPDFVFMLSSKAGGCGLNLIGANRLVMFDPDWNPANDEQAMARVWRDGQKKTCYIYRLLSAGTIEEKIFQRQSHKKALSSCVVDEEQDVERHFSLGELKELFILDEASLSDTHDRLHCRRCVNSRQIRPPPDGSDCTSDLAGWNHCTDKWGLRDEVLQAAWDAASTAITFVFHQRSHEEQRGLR
Starred values were filed as active, the others as inactive; . = no result shown; ! = repeats disagree. In the library only some 1.2% were active in any assay of this set; here they are far more common.

SMILES | NSD2 HMT inh | AF4-AF9 inh | FN deposition inh | RAD52 anneal inh | N-glyco inh | RAD54 branch
COCC#Cc1ccc(CC[C@H]2O[C@H]3CC[C@H](CO)O[C@H]3C[C@@H]2n2cc(C3CC3)nn2)cc1 | . | 0 | . | -13 | . | .
O=C1[C@H]2[C@@H](c3ccc(F)cc3)N3C(=O)N(c4cccc(Br)c4)C(=O)[C@@]3(Cc3ccccc3)[C@H]2C(=O)N1C1CCCCC1 | . | -2 | 0 | -3 | 67* | 3
COc1ccc(NC(=O)c2ccc([N+](=O)[O-])o2)cc1 | 4 | 4 | -6 | -15 | 31* | 5
CCOC(=O)CC(NS(=O)(=O)c1ccc(OC)c(OC)c1)c1cccc([N+](=O)[O-])c1 (centres undefined) | 0 | 1 | -1 | -3 | 2 | -2
CCN1CCSc2ccc(C(=O)NCc3ccccc3C)cc21 | . | 49* | 14 | -16 | 0 | 15
CC#CC[N+](C)(C)CCCCCCCCCC | -1 | -4 | -5 | 3 | 3 | -15
O=S(=O)(O)c1ccc(O)c2cc(Nc3ccccc3)ccc12 | . | 4 | 10 | 5 | -2 | 19
O=C(Nc1ccc(C(F)(F)F)cc1)N1C[C@@H]2N[C@H](C1)C2c1ccc(-c2ccccc2)cc1 (some centres undefined) | . | 0 | -10 | 79*! | . | .
O=S(=O)(c1ccccc1S(=O)(=O)N1CCCCC1)N1CCCCC1 | -5 | 5 | . | -9 | -1 | -9
N#Cc1nc(COc2ccccc2Cl)oc1N1CCCC1 | 6 | 26* | -3 | -19 | -1 | .
COCC#Cc1cnc2c(c1)C(=O)N([C@H](C)CO)C[C@H](C)[C@H](CN(C)C(=O)Cc1ccncc1)O2 | . | -3 | -10 | -33 | . | 3
C[C@@H]1CN([C@H](C)CO)C(=O)c2cc(NS(=O)(=O)c3ccc(F)cc3)ccc2O[C@@H](C)CCCCO[C@H]1CN(C)Cc1ccc(Cl)c(Cl)c1 | . | 7 | 10 | -21 | . | -1
CC(C)NC(=O)N1C[C@@H]2C(c3ccccc3)[C@H](C1)N2CC(F)(F)F (some centres undefined) | . | . | 0 | . | . | .
O=C(NCC[C@H]1CC[C@H](NS(=O)(=O)c2ccc(F)cc2)[C@H](CO)O1)Nc1ccc(Cl)cc1 | . | 3 | -4 | -12 | . | -6
COc1cccc(-c2ccc3c(c2)[C@@H]2[C@@H](CCN2S(=O)(=O)c2cccc(OC)c2)[C@@H](CO)N3)c1 | . | -9 | 38* | -5 | . | 9
Brc1ccc2c(c1)OCCOCCOc1cc(Br)ccc1OCCOCCOCCO2 | . | . | . | . | 22 | 5
N#CCC(CNc1ncc(C(F)(F)F)cc1Cl)OC(=O)c1cccc([N+](=O)[O-])c1 (centres undefined) | -3 | . | -8 | . | 29* | -2
COc1cccc(CNC(=O)CSc2nnc3c(n2)[nH]c2ccc(OC)cc23)c1 | . | -5 | -1 | -6 | 5 | 2
COc1ccc(C#Cc2ccc([C@H]3[C@H](CO)N4CCCCN(Cc5ccccc5F)C[C@@H]34)cc2)cc1 | . | 32* | . | 3 | . | 29
COc1ccc(C(C#N)=C2C=C(Cl)C(=NO)C=C2Cl)cc1 | 15 | 4 | -2 | -16 | 2 | .
COc1ccc(CN(C)C[C@@H]2OCCCC[C@@H](C)Oc3ccc(NS(=O)(=O)c4c(C)noc4C)cc3C(=O)N([C@@H](C)CO)C[C@@H]2C)cc1 | . | 5 | . | 29 | . | .
COc1ccc(N=Nc2c(C)[nH]c3ccccc23)cc1 | 10 | 26* | -1 | -10 | 4 | -7
CCC(=O)N1C[C@H](C)[C@@H](OC)CN(C)C(=O)c2cc(NC(=O)c3ccccc3)ccc2OC[C@@H]1C | . | 4 | -5 | 4 | . | 8
COc1cccc(-c2ccc(C3[C@H]4CNC[C@@H]3N4Cc3cc(F)ccc3F)cc2)c1 (some centres undefined) | . | 2 | -1 | 54*! | . | .
CC(NCC(O)COCCC12CC3CC(CC(C3)C1)C2)c1ccccc1 (centres undefined) | 5 | 9 | 24 | 55* | -8 | 18
O=C1Nc2ccccc2C1=Nc1cccc(Cl)c1 | 9 | 2 | 6 | -7 | 4 | -3
Cc1ccc(S(=O)(=O)N2C[C@@H](O)COC[C@H]3O[C@H](CC(=O)NCC4CCCCC4)CC[C@@H]32)cc1 | . | 30* | -2 | 82* | . | -2

Source: PubChem BioAssay (Broad Institute)
